The values below come from PubChem BioAssay.

Values without a mark were called inactive.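 The calls were made as follows, unless noted: active = growth inhibition above a set limit, 3 SD over mean compound inhibition, in both replicates (cut at about 43% in these data); inconclusive = above the limit in only one replicate; inactive = at or below the limit in both replicates.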

A short description of one assay: Restrictive medium S. cerevisiae growth inhibition, OD615, pilot screen of yeast lifespan reduction project, restrictive growth control (AID 706).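 Also: modified DeaD lifespan yeast strain shifted to restrictive glucose medium.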 As to conditions: OD615, 48 h, at 10 µM, stronger effect = higher value. A digest of the protocol:
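System: Engineered S. cerevisiae DeaD strain | Buffer or medium: Glucose-based CSMM-D restrictive medium | Schedule: 4 h pre-incubation, 48 h exposure at 30 °C | Technique: Optical density at 615 nm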
As to `Cc1cc(C)c(C)c(S(=O)(=O)Nc2ccccc2C(=O)NCCCn2ccnc2)c1C`, the growth inhibition was 12.5%.
Still for that read-out and setting: next, `COc1ccc(N2CCN(CCCNC(=O)CCCn3c(=O)[nH]c4ccsc4c3=O)CC2)cc1`: -8.79%; `CC12COC3(C(=O)Nc4cccnc4)CC1CCC32C` (stereo not given): 1.04%.
In the case of `CCOC(=O)C1CCN(C(=O)c2ccc(NC(=O)C3CCCO3)cc2)CC1` (stereo not given), the growth inhibition was -7.09%.
The same measure, in the same setting: next, `O=C(CSc1oc(-c2ccc(F)cc2)nc1S(=O)(=O)c1ccccc1)NCC1CCCO1` (stereo not given): 4.17%; `O=C(NCC1COc2ccccc2O1)c1ccc(NC(=O)C2CCCO2)cc1` (stereo not given): 3.32%; `COc1ccc(N2CCN(CCNC(=O)c3ccc(NC(=O)C4CCCO4)cc3)CC2)cc1` (stereo not given): -9.71%.
The same measure, in the same setting: the result for `CC(C)N(C(=O)C1CC(=O)OC12CCCCC2)C(C)C` (stereo not given) reads 3.32%.
The same measure, in the same setting: the result for `Cn1nnc2c(NCc3ccco3)nccc21` reads -1.62%; that for `CCCCNC(=O)c1ccc(NC(=O)C2CCCO2)cc1` (stereo not given), -3.53%; that for `CC1Cc2ccccc2N1C(=O)CCS(=O)(=O)c1cccc2nonc12` (stereo not given), 10.7%.
On to `O=C(NCc1cccs1)C1CCCN(S(=O)(=O)c2ccc3c(c2)OCO3)C1` (stereo not given), for which the growth inhibition was -1.21%.
Still for that read-out and setting: the result for `O=C(CCCOc1ccccc1)Nc1nnc(C2CCCO2)s1` (stereo not given) reads -3.93%.
Turning to `CC(C)Sc1nc(NCc2ccco2)c2c3c(sc2n1)COC(C)(C)C3`, the growth inhibition was 22.4%.
With `CC(=O)c1c(C)n(-c2ccc(N(C)C)cc2)c2ccc(OCC(N)=O)cc12`, the growth inhibition was -6.18%.
Turning to `O=C(CS(=O)(=O)c1c[nH]c2ccccc12)Nc1ccc2c(c1)OCCO2`, the growth inhibition was -1.07%.
Still for that read-out and setting: the result for `CCn1cc(C(=O)N2CCN(c3ccccn3)CC2)c2cc(OC)c(OC)cc2c1=O` reads -7.93%.
On the same count and under the same terms, the result for `CCCCNC(=O)C1C2C=CC3(CN(Cc4ccc(C)cc4)C(=O)C13)O2` (stereo not given) reads -16.4%; that for `COc1ccc(CNC(=O)c2ccc(NC(=O)C3CCCO3)cc2)cc1` (stereo not given), -0.99%.
Still for that read-out and setting: next, `O=C(CNC(=O)Cn1ccc2ccccc2c1=O)NCCCN1CCN(c2cccc(Cl)c2)CC1`: -5.33%; `CCN1CCN(Cc2nc3c(c(=O)n(C)c(=O)n3C)n2CCCc2ccccc2)CC1`: -8.71%.
Regarding `COCc1cc(=O)n2c(-c3ccccc3OC)n[nH]c2n1`, the growth inhibition is 4.39%.
Same read-out and setting: next, `Cc1ccccc1C(=O)Nc1nnc(-c2ccc(F)cc2)o1`: 11.5%; `COc1ccc(-c2cc(NCCc3ccncc3)n3ncnc3n2)cc1`: 14.2%.
Same read-out and setting: the result for `CCN(CC)c1ccc(NC(=O)c2ccc(NC(=O)C3CCCO3)cc2)c(C)c1` (stereo not given) reads 3.42%; that for `CCC1(C)Cc2c(sc3c2c2ncnn2c2nnc(SCC(=O)NCc4ccco4)n32)CO1` (stereo not given), -5.88%.
Same read-out and setting: the result for `CCN(Cc1ccncc1)C(=O)c1cccc(S(=O)(=O)N2CCOCC2)c1` reads 6.31%; that for `CC(C)c1ccc(-c2nc(N3CCCC3)nc3n[nH]c(N)c23)cc1`, 10.3%; that for `CCOC(=O)N1CCN(C(=O)CCc2nc3sc4c(c3c(=O)[nH]2)CCCC4)CC1`, 2.66%.
Turning to `COc1ccc(-c2nc(N3CCOCC3)nc3n[nH]c(N)c23)cc1`, the growth inhibition was 14.9%.
Same read-out and setting: next, `OC(COCc1cccs1)CN1CCN(c2ccccn2)CC1` (stereo not given): -7.78%; `CCOC(=O)c1cc(NC(=O)OC)c(C)nc1C`: 4.23%; `COc1cc(-c2nc3cnccn3c2Nc2ccc3c(c2)OCCO3)ccc1O`: -2.52%.
With `CN1CCc2c(sc3c2c(=O)n(-c2ccc(Cl)cc2)c2nncn32)C1`, the growth inhibition is 7.29%.
`C(=N\c1nccs1)/c1c[nH]c2ccccc12`: the growth inhibition is 7.43%.
For `CCN1CCN(Cc2nc3c(c(=O)n(C)c(=O)n3C)n2C(C)C(C)=O)CC1` (stereo not given), the growth inhibition was -4.38%.
The same measure, in the same setting: the result for `CCCCn1c(C(C)NC(=O)c2cccs2)nc2ccccc21` (stereo not given) reads -2.79%.
Same read-out and setting: the result for `CCn1cc(C(=O)NCc2cccnc2)c2cc(OC)c(OC)cc2c1=O` reads -10%; that for `O=C1C(Cl)=C(Nc2ccccc2O)C(=O)N1c1ccccc1`, -9.91%.
Still for that read-out and setting: the result for `O=C(NCc1nc2ccccc2[nH]1)c1ccc(S(=O)(=O)N2CCOCC2)cc1` reads -0.75%.

Another assay is described as follows: viability gain of MRP-1-high H69AR cells under doxorubicin, pilot screen, MRP-1 activator project, CellTiter-Glo, duplicate (AID 807;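 active = viability increase at or above a cutoff of the median across tested compounds plus 3 SD, cut at about 8.5% in these data, passing the limit was not always enough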;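 also: compound pretreatment 18-22 h then 72 h combined with doxorubicin; 0% = doxorubicin alone and 100% = vehicle without doxorubicin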). As to conditions: H69AR viability with doxorubicin, CellTiter-Glo luminescence; at 10 µM; stronger effect = higher value. On the technique in general: In ATP-based viability assays light output follows the ATP content of the culture.
As to `Cc1cc(C)c(C)c(S(=O)(=O)Nc2ccccc2C(=O)NCCCn2ccnc2)c1C`, the viability increase is -5.57%.
The same measure, in the same setting: the result for `COc1ccc(N2CCN(CCCNC(=O)CCCn3c(=O)[nH]c4ccsc4c3=O)CC2)cc1` reads -1.23%; that for `CC12COC3(C(=O)Nc4cccnc4)CC1CCC32C` (stereo not given), -2.08%.
Turning to `CCOC(=O)C1CCN(C(=O)c2ccc(NC(=O)C3CCCO3)cc2)CC1` (stereo not given), the viability increase is -2.64%.
Same read-out and setting: the result for `O=C(CSc1oc(-c2ccc(F)cc2)nc1S(=O)(=O)c1ccccc1)NCC1CCCO1` (stereo not given) reads -5.58%; that for `O=C(NCC1COc2ccccc2O1)c1ccc(NC(=O)C2CCCO2)cc1` (stereo not given), 0.86%.
Same read-out and setting: the result for `COc1ccc(N2CCN(CCNC(=O)c3ccc(NC(=O)C4CCCO4)cc3)CC2)cc1` (stereo not given) reads -1.61%; that for `CC(C)N(C(=O)C1CC(=O)OC12CCCCC2)C(C)C` (stereo not given), -0.41%; that for `Cn1nnc2c(NCc3ccco3)nccc21`, -4.4%.
As for `CCCCNC(=O)c1ccc(NC(=O)C2CCCO2)cc1` (stereo not given), the viability increase was -0.44%.
Same read-out and setting: next, `CC1Cc2ccccc2N1C(=O)CCS(=O)(=O)c1cccc2nonc12` (stereo not given): -6.45%; `O=C(NCc1cccs1)C1CCCN(S(=O)(=O)c2ccc3c(c2)OCO3)C1` (stereo not given): -3.16%.
Regarding `O=C(CCCOc1ccccc1)Nc1nnc(C2CCCO2)s1` (stereo not given), the viability increase was -2.89%.
The same measure, in the same setting: next, `CC(C)Sc1nc(NCc2ccco2)c2c3c(sc2n1)COC(C)(C)C3`: -8.23%; `CC(=O)c1c(C)n(-c2ccc(N(C)C)cc2)c2ccc(OCC(N)=O)cc12`: -4.87%.
Take `O=C(CS(=O)(=O)c1c[nH]c2ccccc12)Nc1ccc2c(c1)OCCO2`: the viability increase is -3.49%.
Turning to `CCn1cc(C(=O)N2CCN(c3ccccn3)CC2)c2cc(OC)c(OC)cc2c1=O`, the viability increase was -4.32%.
On the same count and under the same terms, the result for `CCCCNC(=O)C1C2C=CC3(CN(Cc4ccc(C)cc4)C(=O)C13)O2` (stereo not given) reads -2.02%; that for `COc1ccc(CNC(=O)c2ccc(NC(=O)C3CCCO3)cc2)cc1` (stereo not given), 0.75%.
The same measure, in the same setting: next, `O=C(CNC(=O)Cn1ccc2ccccc2c1=O)NCCCN1CCN(c2cccc(Cl)c2)CC1`: -5.42%; `CCN1CCN(Cc2nc3c(c(=O)n(C)c(=O)n3C)n2CCCc2ccccc2)CC1`: -4.04%.
Same read-out and setting: the result for `COCc1cc(=O)n2c(-c3ccccc3OC)n[nH]c2n1` reads -3.36%; that for `Cc1ccccc1C(=O)Nc1nnc(-c2ccc(F)cc2)o1`, -2.91%.
With `COc1ccc(-c2cc(NCCc3ccncc3)n3ncnc3n2)cc1`, the viability increase was -4.7%.
Same read-out and setting: the result for `CCN(CC)c1ccc(NC(=O)c2ccc(NC(=O)C3CCCO3)cc2)c(C)c1` (stereo not given) reads 1.38%; that for `CCC1(C)Cc2c(sc3c2c2ncnn2c2nnc(SCC(=O)NCc4ccco4)n32)CO1` (stereo not given), -7.33%.
Still for that read-out and setting: next, `CCN(Cc1ccncc1)C(=O)c1cccc(S(=O)(=O)N2CCOCC2)c1`: -2.89%; `CC(C)c1ccc(-c2nc(N3CCCC3)nc3n[nH]c(N)c23)cc1`: -5.36%.
Same read-out and setting: next, `CCOC(=O)N1CCN(C(=O)CCc2nc3sc4c(c3c(=O)[nH]2)CCCC4)CC1`: -2.68%; `COc1ccc(-c2nc(N3CCOCC3)nc3n[nH]c(N)c23)cc1`: -6.84%.
As to `OC(COCc1cccs1)CN1CCN(c2ccccn2)CC1` (stereo not given), the viability increase is -1.3%.
Still for that read-out and setting: next, `CCOC(=O)c1cc(NC(=O)OC)c(C)nc1C`: -2.65%.
The same measure, in the same setting: next, `COc1cc(-c2nc3cnccn3c2Nc2ccc3c(c2)OCCO3)ccc1O`: -7.25%.
The same measure, in the same setting: the result for `CN1CCc2c(sc3c2c(=O)n(-c2ccc(Cl)cc2)c2nncn32)C1` reads 0.1%.
Regarding `C(=N\c1nccs1)/c1c[nH]c2ccccc12`, the viability increase is -4.92%.
Still for that read-out and setting: next, `CCN1CCN(Cc2nc3c(c(=O)n(C)c(=O)n3C)n2C(C)C(C)=O)CC1` (stereo not given): -1.83%; `CCCCn1c(C(C)NC(=O)c2cccs2)nc2ccccc21` (stereo not given): -3.37%.
Same read-out and setting: next, `CCn1cc(C(=O)NCc2cccnc2)c2cc(OC)c(OC)cc2c1=O`: -2.26%.
On the same count and under the same terms, next, `O=C1C(Cl)=C(Nc2ccccc2O)C(=O)N1c1ccccc1`: -6.15%; `O=C(NCc1nc2ccccc2[nH]1)c1ccc(S(=O)(=O)N2CCOCC2)cc1`: -2.83%.
